Reference: ChEMBL document CHEMBL1155544, “Syntheses and structure-activity relationship (SAR) studies of 2,5-diazabicyclo[2.2.1]heptanes as novel alpha7 neuronal nicotinic receptor (NNR) ligands” (Bioorg Med Chem Lett, 2010)

Assay: Metabolic stability in human liver microsome assessed as compound remaining after 30 mins
Assay type: ADME
Conditions: liver microsomes, read-out: Stability
How it was run: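 Human liver microsomes, 30 min incubation; read-out is percent of parent compound remaining.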

## CN1C[C@@H]2C[C@H]1CN2c1ccc(-c2ccc3[nH]ccc3c2)nn1
  remaining at 0.5 h: 97%
